Screens: PubChem BioAssay, The Scripps Research Institute Molecular Screening Center
This is a sample that favours compounds with a hit; in the whole collection about 1.3% have one here.
PAD4 inh = PAD4 (human) enzyme inhibition. inhibition, % at 6.36 µM. recombinant PAD4, RCA probe fluorescence polarization. Q9UM07. actives 0.41% (n = 330,000);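 active = percent inhibition above a cutoff equal to the mean of all tested compounds plus 3 SD, cut at about 15% in these data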;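 note: 0% = PAD4 with RCA probe and DMSO and 100% = probe without PAD4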
PME-1 primary = PME-1 (human) inhibition; recombinant PME-1, FP-Rh probe fluorescence polarization; inhibition, % at 5.9 µM; actives 0.53% (n = 320,000);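 active = inhibition above the campaign mean of all compounds plus 3 SD, cut at about 26% in these data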;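 note: competitive labeling of PME-1 active site by serine hydrolase directed probe; 0% = PME-1 with DMSO and 100% = wells lacking PME-1 enzyme; inhibitors block probe labeling so polarization falls and inhibition rises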
LYPLA1 inh = blocks human lysophospholipase 1, a PME1 counter-screen. recombinant LYPLA1, FP-Rh probe fluorescence polarization. inhibition, % at 5.9 µM. actives 0.16% (n = 320,000). AID 2174;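 active = inhibition above the mean of all tested compounds plus 3 SD, set per campaign, cut at about 14% in these data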;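 note: inhibitors block serine hydrolase probe labeling of LYPLA1 so polarization falls; 0% = enzyme with DMSO and 100% = wells lacking LYPLA1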
Target sequence (O75608 whole entry, looked up): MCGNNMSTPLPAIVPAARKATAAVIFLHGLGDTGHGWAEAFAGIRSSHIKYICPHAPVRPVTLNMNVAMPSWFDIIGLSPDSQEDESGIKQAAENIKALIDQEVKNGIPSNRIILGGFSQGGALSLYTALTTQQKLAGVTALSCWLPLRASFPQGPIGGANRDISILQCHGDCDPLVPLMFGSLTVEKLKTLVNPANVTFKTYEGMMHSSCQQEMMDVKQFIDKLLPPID
Fam108B inh = counter-screen for RBBP9 inhibitors: inhibitors of mouse Fam108B | recombinant Fam108B, FP-Rh probe fluorescence polarization | inhibition, % at 9.51 µM | actives 0.33% (n = 300,000) | AID 1947;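 active = inhibition above the screen mean inhibition plus 3 SD, computed separately per campaign, cut at about 18% in these data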;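 note: inhibitors lower polarization as less probe binds the enzyme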
RBBP9 inh = inhibitors of human serine hydrolase RBBP9; recombinant RBBP9, FP-Rh probe fluorescence polarization; inhibition, % at 7.94 µM; actives 0.2% (n = 220,000); AID 1515;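 active = inhibition above the campaign mean of all tested compounds plus 3 SD, cut at about 14% in these data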;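 note: plate controls were DMSO wells with RBBP9 for no effect and wells lacking RBBP9 protein for full effect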
Target sequence (O75884 whole entry, looked up): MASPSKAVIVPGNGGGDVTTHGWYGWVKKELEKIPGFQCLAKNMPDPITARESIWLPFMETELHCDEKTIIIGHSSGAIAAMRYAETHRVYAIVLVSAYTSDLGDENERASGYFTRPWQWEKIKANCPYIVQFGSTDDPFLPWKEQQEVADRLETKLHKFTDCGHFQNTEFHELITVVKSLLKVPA
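Test system – recombinant human RBBP9 · Input – RBBP9 2.5 µM in dispensing solution, pre-mixing · Medium – Tris buffer pH 8.0, NaCl, Pluronic · Schedule – preincubation 30 min plus labeling 45 min at 25 °C · Measured by – fluorescence polarization · Measure – % inhibition · Controls – DMSO and no-protein wells · Replicates – one well per compound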
LYPLA2 counter = blocks human lysophospholipase 2, a PME1 counter-screen | recombinant LYPLA2, FP-Rh probe fluorescence polarization | inhibition, % at 5.9 µM | actives 0.38% (n = 320,000) | AID 2177;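 active = inhibition above the screen-wide mean plus 3 SD, limit set per campaign, cut at about 26% in these data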;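 note: 0% = LYPLA2 with DMSO and 100% = wells lacking LYPLA2 enzyme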
Target sequence (O95372 whole entry, looked up): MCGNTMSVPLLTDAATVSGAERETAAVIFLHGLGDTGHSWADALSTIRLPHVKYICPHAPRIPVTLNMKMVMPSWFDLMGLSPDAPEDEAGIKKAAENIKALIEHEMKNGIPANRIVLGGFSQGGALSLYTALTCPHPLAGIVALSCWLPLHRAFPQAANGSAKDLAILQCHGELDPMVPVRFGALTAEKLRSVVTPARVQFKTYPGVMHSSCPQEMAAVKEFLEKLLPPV
PAD4 confirm = PAD4 (human) inhibition, confirmed; inhibition, % at 6.36 µM; AID 488796; shares compounds with PAD4 inh; recombinant PAD4, RCA probe fluorescence polarization; actives 28% (n = 1,200);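 active = mean inhibition across replicates above the hit cutoff set by the earlier primary screen, cut at about 15% in these data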;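 note: inhibitors block active-site labeling by the probe so polarization falls; 0% = PAD4 with probe and DMSO and 100% = probe without PAD4 enzyme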
The depositor's hits bear a star; · = not tested or not shown.

SMILES	PAD4 inh	PME-1 primary	LYPLA1 inh	Fam108B inh	RBBP9 inh	LYPLA2 counter	PAD4 confirm
C=CCOc1c(Cl)cc(CNc2ccc(N(C)C)cc2)cc1OC	24.6*	7.7	-2.9	7.9	3.8	5.5	0.7
O=C(COc1ccccc1)N[C@@H]1c2ccccc2CC[C@@H]1O	3.0	·	·	·	·	·	·
O=C(Nc1ccc(C(=O)N2CCN(c3ccc(F)cc3)CC2)cc1)C1=CSCCO1	-3.7	3.1	1.4	0.6	·	20.2	·
O=C(O)CC1S/C(=N/N=C/c2ccc(-c3ccccc3[N+](=O)[O-])o2)NC1=O (stereo not drawn)	19.9*	-2.3	-0.4	6.0	5.0	2.2	-2.4
CN1CCS/C1=C/C=C1/SC(=S)N(Cc2ccccc2)C1=O	49.2*	13.7	9.8	17.6	-8.5	7.9	-0.3
Cc1nc2cc(NS(=O)(=O)c3cccc4cccnc34)ccc2s1	-0.8	3.1	4.3	-3.4	·	0.0	·
CCC(=O)Oc1ccc(C(=O)Nc2cccc(C(=O)NC(C)(C)C)c2)cc1	114.5*	-3.8	-4.2	-2.4	-10.0	-3.3	-3.2
O=C(NCCCN1CCOCC1)c1cc2c([nH]c3ccccc32)c(-c2cccc(Br)c2)n1	46.1*	-9.1	-18.7	-8.2	·	-21.1	31.1*
CCN(CC)c1ccc(C(=O)c2ccccc2C(=O)O)c(O)c1	21.1*	9.0	13.1	8.8	0.2	13.4	26.4*
CC(=O)Nc1ccc(Nc2nc(Cl)nc(Nc3ccc(NC(C)=O)cc3)n2)cc1	18.9*	5.1	-2.5	1.8	3.7	-5.6	0.9
O=C1c2ccccc2C(=O)c2c1cccc2N1CCCC1	27.8*	22.1	4.1	12.6	3.0	9.6	1.4
Cc1c(NC(=O)C(C)OC(=O)c2cc(-c3cccc4ccccc34)nc3ccccc23)c(=O)n(-c2ccccc2)n1C (stereo not drawn)	18.6*	11.5	5.2	3.9	-7.7	12.8	3.8
CC(=O)c1ccc(-n2c(SCC(=O)c3c[nH]c4ccccc34)nc3ccccc3c2=O)cc1	-4.6	-23.9	-16.8	-38.3	-1.7	-14.3	·
COc1ccc(/C=C/C(=O)OCC(=O)c2c(N)n(C)c(=O)n(C)c2=O)c(OC)c1	19.2*	5.0	3.3	-1.7	-7.9	7.3	3.5
O=C(NCC(=O)N(c1cccc(F)c1)C(C(=O)NC1CCCC1)c1ccncc1)c1cccs1 (stereo not drawn)	18.3*	-2.9	-0.9	4.2	·	-0.2	-0.2
CCC(=O)Nc1ccc(C(=O)CN2C(=O)NC3(CCCCCC3)C2=O)cc1	29.5*	-3.6	-6.0	·	·	0.6	-3.1
CC(C)CNS(=O)(=O)c1cc2c3c(c1)CCC(=O)N3CCC2	3.2	-9.9	-3.5	3.9	·	-1.7	·
CC(=O)c1cccc(-c2ccc3c(=O)[nH]c(Nc4ccccc4)cc3c2)c1	-6.8	21.3	-4.5	15.7	·	-6.6	·
O=C(NCC1CCCO1)c1cccc(Oc2ccc([N+](=O)[O-])cc2)c1 (stereo not drawn)	1.7	7.5	0.8	2.5	·	22.7	·
O=C(c1ccc(-n2cccn2)cc1)N1CCN(c2ncccc2C(F)(F)F)CC1	-2.8	6.6	2.3	-0.2	·	4.3	·
Nc1nc(-c2cccs2)cs1	19.0*	1.2	-0.7	-1.6	-7.9	-1.0	4.6
Cc1ccc(C)c(S(=O)(=O)Nc2ccc(C(=O)NCCc3ccccn3)cc2)c1	-1.0	1.9	-1.2	2.6	-4.3	3.1	·
COc1ccc(CCNC(=O)c2nn(C)c3c2CS(=O)(=O)c2ccccc2-3)cc1OC	-3.1	0.1	0.8	4.6	·	6.0	·
CC(C)CCn1c(N)c(S(=O)(=O)c2cccs2)c2nc3ccccc3nc21	63.0*	3.8	-15.3	-0.6	-8.1	-28.3	-9.4
CC12CCC(C(=Nc3ccc(N=C4C(=O)C5(C)CCC4C5(C)C)cc3)C1=O)C2(C)C	44.8*	9.5	2.3	3.2	13.7	4.0	-2.7
SMILES	PAD4 inh	PME-1 primary	LYPLA1 inh	Fam108B inh	RBBP9 inh	LYPLA2 counter	PAD4 confirm
Cc1ccc(NC(=O)CN2C(=O)NC3(CCc4ccccc43)C2=O)cc1S(=O)(=O)N1CCCCC1 (stereo not drawn)	-3.8	0.6	-0.3	-1.5	·	-0.4	·
Cc1ccc(NC(=O)C(C)N2CCOCC2)c(C(=O)c2ccccc2)c1 (stereo not drawn)	39.8*	-3.0	3.8	2.6	-1.6	5.7	1.8
COc1ccccc1N1CCN(C(=O)Cn2nc3n(C)c4ccccc4n3c(=O)c2=O)CC1	2.0	-8.7	-1.5	-1.0	-3.4	0.8	·
Cc1cc(O)c(C=Nc2ccc(N3CCOCC3)cc2)c(C)c1Cl	27.9*	-0.3	2.4	-6.9	·	0.7	1.9
CC1(C)Cc2c(sc3nc(SCC(=O)O)[nH]c(=O)c23)CO1	3.2	1.2	0.7	-1.3	-9.6	-1.0	·
CC1CCCC(NC(=O)NC(=O)COC(=O)C2=NN(c3ccccc3)C(=O)CC2)C1C (stereo not drawn)	5.7	2.5	-0.4	·	·	-1.0	·
c1cc(CNc2ccc(N3CCOCC3)cc2)ccn1	24.8*	6.3	-2.5	-0.7	-0.4	4.4	3.6
Cc1noc(C)c1COc1ccc(C(=O)N2CCN(c3ccccc3F)CC2)cc1	0.7	-2.0	0.1	-3.3	·	17.5	·
CCOc1ccc2c(O)csc2c1	24.4*	-5.2	-0.1	-5.1	-7.8	-4.5	19.8*
CC(=O)N1CCOc2ccc(S(=O)(=O)NC[C@H]3O[C@@H](n4cnc5c(N)ncnc54)[C@H](O)[C@@H]3O)cc21	-1.4	·	·	·	·	·	·
O=C(O)/C=C/C(=O)NCCC(c1ccccc1)c1ccccc1	-3.5	-1.2	0.9	0.0	-0.7	-1.0	·
COc1ccc(/C=N/Nc2nncn2N)cc1Br	53.0*	-2.0	-5.8	-0.4	·	-5.0	3.4
O=C(NCCCO)c1nnc(Cc2c(F)cccc2Cl)o1	49.9*	-1.9	-2.2	1.1	-11.2	-1.6	6.1
CCC(C)(C)NC(=O)C(c1ccc(F)cc1)N(Cc1ccco1)C(=O)c1snc(C(N)=O)c1N (stereo not drawn)	16.3*	-6.3	2.1	-2.0	6.5	3.7	2.7
CCC1C(=O)N=C(SCC(=O)Nc2ccc(C(=O)OC)cc2)NC1=O (stereo not drawn)	15.7*	-0.9	1.6	-0.5	-7.6	1.9	20.9*
COc1ccc(CNCCc2ccc(Cl)cc2)cc1OCc1ccccc1	-4.4	-0.3	0.1	2.0	-7.9	4.0	·
CCOc1ccccc1/C=N/NC(=O)c1nnn(-c2nonc2N)c1CN1CCCC1	-1.1	-1.2	0.0	-4.3	·	0.7	·
COc1ccc(N2CCN(C(=O)CCNC(=O)c3ccc(C(C)(C)C)cc3)CC2)cc1	-0.5	0.0	-2.8	-2.2	-1.6	6.2	·
O=C(Nc1nccs1)c1ccc(-c2ccc(F)c(Cl)c2)o1	-7.1	-18.4	-13.3	-18.3	·	-32.2	·
O=C(NC(=O)c1ccccc1)Nc1ccc(Cl)cn1	-7.7	6.6	0.3	-2.4	·	-2.7	·
CCOc1cc(CNc2ccc(N(C)C)cc2)cc(Br)c1OCC(=O)NC(C)(C)C	23.3*	8.7	2.3	2.7	-1.0	11.1	0.4
Fc1cccc2sc(Nc3nc4c(F)cccc4s3)nc12	-6.4	10.8	-6.9	4.4	-4.4	-5.0	·
